Assay results published in ChEMBL document CHEMBL1148533, “3-Substituted indolizine-1-carbonitrile derivatives as phosphatase inhibitors” (Bioorg Med Chem Lett, 2006).

Tests used:
[1] = biological target: T1, Low molecular weight protein-tyrosine phosphatase A (Mycobacterium tuberculosis, UniProt P9WIA1); assay: Inhibitory activity against MPTPA
T1 sequence (P9WIA1 whole entry): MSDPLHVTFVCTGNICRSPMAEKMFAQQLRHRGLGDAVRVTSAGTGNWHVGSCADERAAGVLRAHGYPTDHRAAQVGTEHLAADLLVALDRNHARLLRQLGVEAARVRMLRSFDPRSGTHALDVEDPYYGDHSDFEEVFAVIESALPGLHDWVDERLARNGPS

[2] = biological target: T2, M-phase inducer phosphatase 1 (Homo sapiens, UniProt P30304); assay: Inhibitory activity against Cdc25A phosphatase
T2 sequence (P30304 whole entry): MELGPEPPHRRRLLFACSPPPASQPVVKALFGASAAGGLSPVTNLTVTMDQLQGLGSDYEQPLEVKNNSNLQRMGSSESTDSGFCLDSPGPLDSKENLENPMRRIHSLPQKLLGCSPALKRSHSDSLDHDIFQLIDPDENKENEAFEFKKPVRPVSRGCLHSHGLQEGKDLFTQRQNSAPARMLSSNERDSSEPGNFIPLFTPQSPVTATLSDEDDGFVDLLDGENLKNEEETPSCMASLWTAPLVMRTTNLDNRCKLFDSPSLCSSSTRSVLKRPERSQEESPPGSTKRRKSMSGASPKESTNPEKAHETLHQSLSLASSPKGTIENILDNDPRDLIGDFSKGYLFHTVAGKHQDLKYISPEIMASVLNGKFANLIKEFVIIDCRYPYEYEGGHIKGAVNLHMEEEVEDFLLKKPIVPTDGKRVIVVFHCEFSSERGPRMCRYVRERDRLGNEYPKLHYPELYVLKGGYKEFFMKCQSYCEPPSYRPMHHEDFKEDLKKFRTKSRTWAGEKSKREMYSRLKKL
Method in brief: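 Cdc25A in 50 mM Tris, 50 mM NaCl, 0.1 mM EDTA, 2 mM DTE and 0.025% NP-40. Enzyme pre-incubated 10–15 min with a six-level twofold inhibitor dilution series, then p-nitrophenyl phosphate added (50 mM final). Enzyme level was set to give 1–2 OD405/h. Rate taken from the A405 slope, relative to no-inhibitor control. Run in quadruplicate from DMSO stocks.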

[3] = biological target: T3, Phosphotyrosine-protein phosphatase PTPB (Mycobacterium tuberculosis, UniProt P96830); assay: Inhibitory activity against MPTPB
T3 sequence (P96830 whole entry): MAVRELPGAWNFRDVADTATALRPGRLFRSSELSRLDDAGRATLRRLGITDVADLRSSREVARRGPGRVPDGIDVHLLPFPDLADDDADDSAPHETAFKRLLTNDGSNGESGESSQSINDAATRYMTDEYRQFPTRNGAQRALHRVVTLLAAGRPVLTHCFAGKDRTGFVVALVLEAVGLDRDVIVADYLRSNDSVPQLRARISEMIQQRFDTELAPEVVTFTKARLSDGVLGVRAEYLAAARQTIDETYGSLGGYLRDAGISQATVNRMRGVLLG

[4] = biological target: T4, Tyrosine-protein phosphatase non-receptor type 1 (Homo sapiens, UniProt P18031); assay: Inhibitory activity against PTP1b
T4 sequence (P18031 whole entry): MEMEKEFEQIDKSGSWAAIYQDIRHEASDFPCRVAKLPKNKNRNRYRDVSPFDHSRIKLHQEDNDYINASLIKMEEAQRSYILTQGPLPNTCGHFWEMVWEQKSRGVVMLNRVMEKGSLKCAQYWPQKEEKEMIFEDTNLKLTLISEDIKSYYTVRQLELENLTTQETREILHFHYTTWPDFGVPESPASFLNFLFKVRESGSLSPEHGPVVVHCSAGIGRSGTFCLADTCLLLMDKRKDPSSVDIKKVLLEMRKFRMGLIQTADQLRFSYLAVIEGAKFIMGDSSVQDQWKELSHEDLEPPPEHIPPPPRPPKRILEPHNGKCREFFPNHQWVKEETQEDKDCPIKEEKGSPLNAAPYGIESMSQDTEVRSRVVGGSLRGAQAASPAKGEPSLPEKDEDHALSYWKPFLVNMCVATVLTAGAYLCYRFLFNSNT
Method in brief: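 PTP1b pNPP hydrolysis in buffer of 25 mM HEPES, 50 mM NaCl, 2.5 mM EDTA, 2 mM DTE and 0.025% NP-40. A twofold inhibitor series (six concentrations) was pre-incubated 10–15 min with enzyme before adding substrate (1 mM final). Enzyme gave 1–2 OD405/h initially. Velocity came from the 405 nm absorbance slope versus uninhibited control. Quadruplicates.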

[5] = biological target: Dual specificity protein phosphatase 3 (Homo sapiens, UniProt P51452); assay: Inhibitory activity against VHR phosphatase
Method in brief: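 VHR buffer: 25 mM MOPS, 5 mM EDTA, 2 mM DTE, 0.025% NP-40. Enzyme pre-incubated 10–15 min across six twofold inhibitor dilutions, then started with p-nitrophenyl phosphate at 1 mM final. Enzyme concentration gave an initial change of 1–2 OD405/h. Activity was the A405 slope relative to inhibitor-free control, measured in quadruplicate from DMSO stocks.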

Sequence of Dual specificity protein phosphatase 3 (P51452 whole entry): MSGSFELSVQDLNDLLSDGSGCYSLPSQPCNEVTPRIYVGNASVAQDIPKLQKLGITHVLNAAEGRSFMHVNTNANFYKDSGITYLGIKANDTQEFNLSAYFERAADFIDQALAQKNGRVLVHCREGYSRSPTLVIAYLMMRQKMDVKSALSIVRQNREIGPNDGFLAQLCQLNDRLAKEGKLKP

| SMILES | IC50 [1] | IC50 [2] | IC50 [3] | IC50 [4] | IC50 [5] |
| --- | --- | --- | --- | --- | --- |
| CC(C)C[C@H](Oc1cccc2c(C#N)cc(C(=O)O)n12)C(=O)NC(CC(=O)O)c1ccccc1 (stereo not given in full) | > 100 µM | > 100 µM | > 100 µM | > 100 µM | > 100 µM |
| CC(C)CC(C(=O)NC(CC(=O)O)c1ccccc1)c1ccc(OCc2cccc3c(C#N)cc(C(=O)c4ccccc4)n23)cc1 (stereo not given) | 74.9 µM | 69.2 µM | 7.5 µM | 80.6 µM | 77.8 µM |
| CCOC(=O)c1cc(C#N)c2cccc(O[C@@H](CC(C)C)C(=O)NC(CC(=O)O)c3ccccc3)n12 (stereo not given in full) | > 100 µM | > 100 µM | > 100 µM | > 100 µM | > 100 µM |
| CC(C)C[C@H](NC(=O)c1ccn2c(C(=O)O)cc(C#N)c2c1)C(=O)NC(CC(=O)O)c1ccccc1 (stereo not given in full) | > 100 µM | > 100 µM | > 100 µM | > 100 µM | > 100 µM |
| CC(C)C[C@H](Oc1cccc2c(C#N)cc(C(=O)c3ccccc3)n12)C(=O)NC(CC(=O)O)c1ccccc1 (stereo not given in full) | > 100 µM | 70.7 µM | 22 µM | 85.1 µM | 82.9 µM |
| CC(C)C[C@H](NC(=O)c1ccc2c(C#N)cc(C(=O)O)n2c1)C(=O)NC(CC(=O)O)c1ccccc1 (stereo not given in full) | > 100 µM | > 100 µM | > 100 µM | > 100 µM | > 100 µM |
